{"source": "paper PMC2229322", "about": "(The Journal of General Physiology, 1996)", "key": {"[1]": {"molecular_target": "E395C mutant Shaker K+ channel (Drosophila melanogaster, UniProt P08510, C301S/C308S/DEL6-46/E395C/T449V)", "experiment": "Sensitivity of E395C to internal open channel blockers", "format": "cell-based", "conditions": "internal open channel blocker"}, "[2]": {"system": "391C Shaker K+ channel with intact N-type inactivation (Sh +)", "experiment": "N-type inactivation of intact", "format": "cell-based, Drosophila", "conditions": "for effect of 391C modification on N-type inactivation current: voltage jump -80 to 0 mV, 50 ms, complete modification (Fig. 2)", "summary_of_the_method": "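Inside-out patches from HEK293 cells expressing channels with intact N-terminus, stepped -80 to 0 mV. Inactivation gate removed by internal trypsin perfusion. Traces normalised to the mean current of the last 20 ms after trypsin. Ag+ 20 nM for 2 min applied; completeness checked by pulsing at 0.25 Hz.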"}, "K+ channels": {"system": "K+ channels", "experiment": "Test of perfusion change by TEA blockade", "format": "cell-based", "conditions": "internal TEA; reflects time course of solution change by perfusion system", "summary_of_the_method": "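Rapid internal solution exchange on excised patches via a computer-controlled solenoid perfusion system. Exchange speed assessed by applying TEA.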"}, "Shaker K+ channel": {"system": "Shaker K+ channel", "conditions": "intracellular application; ref Choi et al., 1991; cited from earlier work"}, "[3]": {"experiment": "Net charge of ball peptides", "format": "physicochemical", "conditions": "COOH terminal amidated, NH2 terminal positively charged"}, "[4]": {"system": "NH2-terminal deletion mutant Shaker K+ channel", "conditions": "ref Zagotta et al., 1990; cited from earlier work"}, "[5]": {"system": "391C ShA Shaker K+ channel", "experiment": "Rate of chemical modification of 391C", "format": "cell-based, Drosophila", "conditions": "MTSET"}, "[6]": {"system": "381C ShA Shaker K+ channel", "experiment": "Chemical modification of 381C", "format": "cell-based, Drosophila", "conditions": "for slope (time constant x [MTSET]) of current reduction: 381C", "summary_of_the_method": "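Inside-out patches from transfected HEK293 cells; […] to 0 mV from -100 mV holding. Computer-controlled reagent pulses of 1 or 2 s began ~500 ms after step onset; sampled 5 kHz, filtered 1 kHz. Time axis normalised to reagent concentration; current reduction fitted to single exponentials. Frequency runs alternated -100 with 0 or +60 mV, equal time at each.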"}, "[7]": {"system": "cysteine mutants (380-398) of the S4-S5 linker, ShA Shaker K+ channel", "experiment": "Chemical modification of cysteine mutants of the S4-S5 linker", "format": "cell-based, Drosophila", "conditions": "positions with large current reduction", "summary_of_the_method": "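Cysteine-substituted channels in inside-out patches from transfected HEK293 cells, pH 7.4 solutions. Thiol reagents applied internally; completeness of modification followed by pulsing at 0.25 Hz. Conditions: MMTS 2 mM, 1 min; Ag+ 20 nM, 2 min; MTSEA 100 µM, 30 s.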"}, "[8]": {"system": "382C ShA Shaker K+ channel", "experiment": "Chemical modification of 382C", "format": "cell-based, Drosophila", "conditions": "vs 381C, toward more positive voltages (Fig. 7 C and E)"}}, "data": [{"compound": "CCCCCCCCCC[N+](CC)(CC)CC", "note": "[C10-TEA, de- cyltriethylammonium]", "values": [{"measurement": "affinity of E395C mutant compared with wild-type channel", "setting": "[1]", "value": "reduced fourfold"}]}, {"compound": "CSS(C)(=O)=O", "note": "[MMTS, Methyl methanethiosulfonate]", "values": [{"measurement": "effect of 391C modification on N-type inactivation current", "setting": "[2]", "value": "increase in the steady- state current level without much change in the peak current"}]}, {"compound": "CC[N+](CC)(CC)CC", "note": "[TEA, tetraethylammonium]", "values": [{"measurement": "affinity of E395C mutant compared with wild-type channel", "setting": "[1]", "value": "reduced fourfold"}, {"measurement": "time constant of TEA blockade observed", "setting": "K+ channels", "value": "~ 10 ms"}, {"measurement": "effect on N-type inactivation", "setting": "Shaker K+ channel", "value": "slows down N-type inactivation"}]}, {"compound": "[Ag+]", "note": "[Ag+, silver]", "values": [{"measurement": "additional effect of 391C modification on tethered ball", "setting": "[2]; Ag+ 20 nM for 2 min (Fig. 2)", "value": "additional ef- fect on the association rate"}, {"measurement": "effect of 391C modification on N-type inactivation current", "setting": "[2]", "value": "increase in the steady- state current level without much change in the peak current"}]}, {"compound": "CC[N+](CC)(CC)CCSS(C)(=O)=O", "note": "[MTSTEA, [(2-triethylammonium)ethyl] methanethiosulfonate]", "values": [{"measurement": "effect of 391C modification on N-type inactivation current", "setting": "[2]", "value": "qualitatively similar results"}]}, {"compound": "MAAVAGLYGLGEDRQHRKKQ [Shaker ball peptide]", "values": [{"measurement": "net charge", "setting": "[3]", "value": "+3"}, {"measurement": "reconstitution of fast inactivation by intracellular application", "setting": "[4]", "value": "effectively reconsti- tuted"}]}, {"compound": "Trypsin", "values": [{"measurement": "effect of removing the inactivation gate", "setting": "[2]; 0.0025% trypsin perfused on inside-out patch (Fig. 2A)", "value": "larger non-inactivated current level"}]}, {"compound": "C[N+](C)(C)CCSS(C)(=O)=O", "note": "[MTSET, [(2-trimethylammoniuin)ethyl]methanethiosulfonate]", "values": [{"measurement": "effect of 391C modification on N-type inactivation current", "setting": "[2]", "value": "parallel increase of the steady state and the peak current"}, {"measurement": "total current after modification of A391C", "setting": "[5]", "value": "no reduction in the total current"}, {"measurement": "voltage dependence of modification rate of 391C", "setting": "[5]; Fig. 6C", "value": "higher at positive voltages"}, {"measurement": "rate of modification of 381C with rapidly switching stimulus", "setting": "[6]; 50 10-ms pulses vs 5 100-ms pulses, -100 to 0 mV", "value": "about threefold faster"}, {"measurement": "slope (time constant x [MTSET]) of current reduction", "setting": "[6]; MTSET, 0 mV (Fig. 7B)", "value": 0.33, "unit": "mM·s"}, {"measurement": "slope (time constant x [MTSET]) of current reduction", "setting": "[6]; MTSET, -120 mV (Fig. 7B)", "value": 2.47, "unit": "mM·s"}, {"measurement": "current reduction by modification of 381C", "setting": "[6]; MTSET, Fig. 7 A and B", "value": "> 80", "unit": "%"}, {"measurement": "reactivity of positions 389 and 397", "setting": "[7]", "value": "only very slowly reactive"}, {"measurement": "shift of voltage dependence of gating and modification for 382C", "setting": "[8]", "value": "~ 50 mV"}]}]}
